Data on 16 compounds can be found in ChEMBL document CHEMBL1125431, “2-substituted 3-(aminooxy)propanamines as inhibitors of ornithine decarboxylase: synthesis and biological activity” (J Med Chem, 1992).

Experiment [1] has as its target T1, Ornithine decarboxylase (Rattus norvegicus, UniProt P09057).
T1 sequence (P09057 whole entry): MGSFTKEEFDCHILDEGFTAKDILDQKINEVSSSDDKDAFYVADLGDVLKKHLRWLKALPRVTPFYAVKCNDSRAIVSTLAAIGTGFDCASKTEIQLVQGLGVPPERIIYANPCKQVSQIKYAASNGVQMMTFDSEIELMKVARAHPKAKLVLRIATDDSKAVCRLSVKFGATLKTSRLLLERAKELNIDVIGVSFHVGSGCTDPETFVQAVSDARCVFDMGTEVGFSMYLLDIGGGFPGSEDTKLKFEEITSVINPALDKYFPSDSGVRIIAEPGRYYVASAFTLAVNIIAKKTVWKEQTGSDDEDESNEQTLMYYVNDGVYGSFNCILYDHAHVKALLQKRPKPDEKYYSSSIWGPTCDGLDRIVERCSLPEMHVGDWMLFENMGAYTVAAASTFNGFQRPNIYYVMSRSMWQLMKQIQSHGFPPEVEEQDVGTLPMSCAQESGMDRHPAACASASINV
Kind of experiment: Inhibitory activity against Rat liver ornithine decarboxylase (ODC). In short, it runs like this:
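Partially purified rat liver ODC. Reaction at 37 °C for up to 1 h in 100 mM Tris-HCl pH 7 with 4 mM EDTA, 4 mM DTT, 0.4 mM pyridoxal phosphate and 0.21 mM L-ornithine spiked with L-[1-¹⁴C]ornithine. Inhibitor, in 10 mM Tris pH 7, added with substrate. Released ¹⁴CO₂ trapped on alkali filter; acid stop; scintillation counting. IC50 by linear regression of log concentration versus % activity (95–5% range).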

In experiment [2] the test system is T-24. Kind of experiment: Inhibitory activity against Human T24 bladder carcinoma cells. The class given is functional, cell-based.
The test system of experiment [3] is T-24. In words: The compound was tested for anti proliferative activity against Human T24 bladder carcinoma cells. The class given is functional, cell-based.

Molecules are shown by their SMILES. pIC50: −log10 of the molar value.

Consider `NCC(F)CON` (configuration not stated), for which the results for the pIC50 in experiment [1] and in experiment [2] were 7.85 and 5.62, respectively.

Turning to `CS(=O)(=O)OC(CN)CON` (configuration not stated), the pIC50 (in general, the IC50 on a negative log10 scale, so that one unit is a factor of ten) in experiment [1] was 5.96; in experiment [2], 3.95.

Take `CNCC(O)CON` (configuration not stated): the figures for the negative-log IC50 (pIC50) in experiment [1] and in experiment [2] were 5.72 and less than 4.48, respectively.

With `C=CCNCC(O)CON` (configuration not stated), the negative logarithm of the IC50 (pIC50) is 4.68 in experiment [1] and less than 3.64 in experiment [3].

With `NCC(Cl)CON` (configuration not stated), the pIC50 in experiment [1] was 7.03; in experiment [2] it was 5.20.

For the compound `NOCC(O)CON`, the pIC50 in experiment [1] was 3.17; in experiment [2] it was 3.74.

Turning to `Cc1ncc(COP(=O)(O)O)c(/C=N/OCC(F)CN)c1O` (configuration not stated), the pIC50 in experiment [1] was 5.28; in experiment [3] it was 6.22.

Turning to `C#CCNCC(O)CON` (configuration not stated), the pIC50 in experiment [1] is 5.08; in experiment [2], less than 3.64.

Turning to `CN(C)CC(O)CON` (configuration not stated), the pIC50 in experiment [1] was less than 4.30; in experiment [2], less than 4.44.

Consider `NCC(O)CON` (configuration not stated), for which the pIC50 was 7.41 in experiment [1] and 4.61 in experiment [2].

With `NC[C@@H](O)CON`, the pIC50 in experiment [1] was 7.31; in experiment [2], 4.69.

Take `Cc1ncc(COP(=O)(O)O)c(/C=N/OCC(O)CN)c1O` (configuration not stated): the pIC50 is 4.62 in experiment [1] and less than 3.95 in experiment [3].

Consider `NC[C@H](O)CON`, for which the pIC50 was 7.48 in experiment [1] and 4.79 in experiment [2].

Take `NCCCON`: the pIC50 is 7.46 in experiment [1] and 5.08 in experiment [2].

In the case of `NCC(F)CNN` (configuration not stated), the pIC50 was 5.48 in experiment [1] and 3.79 in experiment [2].

Take `CC(C)NCC(O)CON` (configuration not stated): the pIC50 in experiment [1] was 4.18; in experiment [3], less than 4.34.
